The list is not random: actives were taken first. Their share in the collection is about 2.9%.
PfG6PD inh – PfG6PD enzyme inhibitors, primary screen, biochemical, fluorescence intensity, uHTS; AID 504690, 2011; inhibition, % at 20 µM; 0.78% of 350,000 active; glucose-6-phosphate dehydrogenase-6-phosphogluconolactonase (Plasmodium falciparum 3D7); PfGluPho enzyme, NADPH resazurin-diaphorase fluorescence;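 active means inhibition reaching at least a set limit at 20 µM in the primary screen, cut at about 59% in these data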;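 further: 0% = DMSO wells with substrate and 100% = DMSO wells lacking glucose-6-phosphate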
UBC13 inh – UBC13 polyubiquitin chain formation inhibitors, primary screen, biochemical, TR-FRET, uHTS. inhibition, % at 20 µM. 0.47% of 330,000 active. AID 485273, 2010; in the data active means inhibition above about 45%, passing the limit was not always enough
Apaf-1 inh – inhibitors of human Apaf-1 apoptosome, primary screen, biochemical, DEVD-Rh110 fluorescence, uHTS; Apoptotic protease-activating factor 1 (Homo sapiens), O14727; AID 489030, 2010; 0.71% of 330,000 active; inhibition, % at 20 µM; reconstituted apoptosome caspase-3 activity; active means inhibition of at least 40% at 20 µM;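 further: plate controls were DMSO wells for no effect and DEVD-CHO caspase inhibitor wells for full effect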
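Material: reconstituted apoptosome with Apaf-1, cytochrome c, caspase-9, procaspase-3, dATP; medium: pH 7.5 Hepes buffer with CHAPS, BSA, DTT; also added: cytochrome c and DEVD-Rh110 substrate; timing: 30 min plus 50 min, RT; signal: Rh110 fluorescence intensity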
ZTA DNA inh – counter-screen for EBNA-1 inhibitors: inhibitors of Epstein-Barr virus ZTA; inhibition, % at 11 µM; 0.15% of 320,000 active; ZTA-DNA binding, fluorescence polarization; AID 2234; in the data active means inhibition above about 33%
Target sequence (P03206 whole entry, looked up): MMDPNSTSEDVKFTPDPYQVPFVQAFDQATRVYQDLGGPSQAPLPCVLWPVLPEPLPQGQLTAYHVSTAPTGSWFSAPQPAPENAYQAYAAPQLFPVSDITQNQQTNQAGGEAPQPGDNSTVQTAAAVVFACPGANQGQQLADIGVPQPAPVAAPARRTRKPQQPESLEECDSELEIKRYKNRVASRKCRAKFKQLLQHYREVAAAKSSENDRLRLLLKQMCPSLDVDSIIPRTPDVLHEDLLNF
EBNA-1 inhibitor – EBNA-1 DNA-binding inhibitors, primary screen, biochemical, fluorescence polarization; 0.34% of 300,000 active; inhibition, % at 14.8 µM; in the data active means inhibition above about 28%
PfM18AAP inh – PfM18AAP inhibitors, malaria aminopeptidase, primary screen, biochemical, QFRET, recombinant enzyme | M18 aspartyl aminopeptidase (Plasmodium falciparum 3D7) | H-Glu-NHMec fluorogenic cleavage | inhibition, % at 7.35 µM | 1.2% of 290,000 active | AID 1822, 2009;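 active means inhibition above the campaign mean inhibition over all tested compounds plus 3 SD, cut at about 28% in these data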;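 further: 0% = plate median of test compound wells and 100% = 2 mM ZnCl2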
Casp3 counter – CASP3 inhibitor validation, counterassay for project on UBE2N polyubiquitination blockers, biochemical, one dose; inhibition, % at 20 µM; Recombinant caspase-3, Caspase-Glo 3/7 luminescence, 60 min; shares compounds with UBC13 inh; 4% of 1,400 active;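 active means mean inhibition across replicates above about 26%, limit read from the data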;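 further: plate controls were DMSO with caspase-3 for no effect and DMSO wells lacking enzyme for full effect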
Target sequence (P42574 whole entry, looked up): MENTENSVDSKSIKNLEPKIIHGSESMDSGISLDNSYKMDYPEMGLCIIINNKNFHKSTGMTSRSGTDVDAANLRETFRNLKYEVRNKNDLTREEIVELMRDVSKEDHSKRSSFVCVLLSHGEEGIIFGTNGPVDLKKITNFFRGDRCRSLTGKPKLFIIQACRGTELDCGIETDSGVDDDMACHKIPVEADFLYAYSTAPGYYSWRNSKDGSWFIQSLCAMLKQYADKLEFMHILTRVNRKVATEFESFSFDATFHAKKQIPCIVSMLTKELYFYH
UBC13 confirm – UBC13 polyubiquitination inhibitors, single-point retest, confirmation, biochemical, TR-FRET, single concentration; shares compounds with UBC13 inh; inhibition, % at 10 µM; 68% of 1,400 active; in the data active means inhibition above about 45%
Apaf-1 inh conf2 – Apaf-1 inhibitors, single-dose retest, confirmation, biochemical, fluorescence, DEVD-Rh110, 20 µM; shares compounds with Apaf-1 inh; reconstituted apoptosome, caspase-3 DEVD-Rh110 fluorescence; inhibition, % at 20 µM; 25% of 1,800 active;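 active means mean inhibition of at least 40% at 20 µM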;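 further: plate controls were DMSO wells for no effect and DEVD-CHO caspase inhibitor control wells for full effect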
Rh110 interf inh – Rh110 fluorescence interference by putative Apaf-1 inhibitors, confirmation, artefact control for Apaf-1 inhibitor project, biochemical, 20 µM | shares compounds with Apaf-1 inh | quenched caspase reaction | activation (fluorescence interference), % at 20 µM | 1,800 tested, under 10 active;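 active means signal rise of 40% or more at 20 µM, treated as a fluorescence artifact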
The depositor's hits bear a star.

Cc1ccc(C(=O)N2CCCC(N(C)Cc3ccccc3)C2)s1 (stereo unspecified) was read as PfG6PD inh 2.7, UBC13 inh 1.5, Apaf-1 inh -4.0 and PfM18AAP inh 2.0.
For COC(=O)C1=C(C)N(Cc2ccccc2)C(=NCc2cc(OC)c(OC)c(OC)c2)N[C@H]1c1ccccc1 the results were PfG6PD inh 8.3, UBC13 inh 32.3, Apaf-1 inh 7.8, ZTA DNA inh -10.2, EBNA-1 inhibitor -1.2 and PfM18AAP inh 0.2.
`Cc1cc(=O)[nH]c(N/N=C/c2ccccn2)n1` gave PfG6PD inh -29.9, UBC13 inh -38.7, Apaf-1 inh 0.1, ZTA DNA inh 1.1, EBNA-1 inhibitor -5.9 and PfM18AAP inh -9.8.
C#CCOCCOCCOCCNc1nc(N2CCN(C(=O)CCCCCCCCCCNC(=O)[C@H](CCCCN)n3cc(CCO)nn3)CC2)nc(N2CCN(C(=O)CCCCCCCCCCNC(=O)[C@H](CCCCN)n3cc(CCCC(=O)O)nn3)CC2)n1 was read as PfG6PD inh 58.0, UBC13 inh 117.0*, Apaf-1 inh 59.1*, ZTA DNA inh 18.6, EBNA-1 inhibitor 3.5, Casp3 counter 1.7, UBC13 confirm 111.0*, Apaf-1 inh conf2 33.9 and Rh110 interf inh 8.5.
Screening Cc1cc(N2CCN(C)CC2)nc2ccc(NC(=S)N3CCN(c4cccc(Cl)c4)CC3)cc12 returned PfG6PD inh 15.3, UBC13 inh 60.7*, Apaf-1 inh 22.0, ZTA DNA inh 5.2, EBNA-1 inhibitor -0.6, PfM18AAP inh 11.6, Casp3 counter -0.5 and UBC13 confirm 54.3*.
`COC(=O)C1=C(C(=O)c2ccccc2)C(c2ccc(O)c(OC)c2)n2nnnc2N1` (stereo unspecified) gave PfG6PD inh -6.9, UBC13 inh -7.1, Apaf-1 inh 4.4, ZTA DNA inh -10.6, EBNA-1 inhibitor -13.6 and PfM18AAP inh 18.2.
Screening CC(C)(C)[C@@H]1CCC(=O)N(CC[C@H](Sc2ccc(Br)cc2)c2ccccc2)CC1 returned PfG6PD inh 16.6, UBC13 inh -4.7 and Apaf-1 inh 38.9.
`O=C(Nc1cccc([N+](=O)[O-])c1)NC1CCCCCCC1` gave PfG6PD inh 10.7, UBC13 inh 0.5, Apaf-1 inh 4.4 and PfM18AAP inh 1.4.
Screening c1ccc(C[C@H]2CN=C(Nc3ccccc3)N2CCCC2CCCCC2)cc1 returned PfG6PD inh 3.2, UBC13 inh 48.4*, Apaf-1 inh 47.2*, Casp3 counter -0.9, UBC13 confirm 26.4, Apaf-1 inh conf2 0.8 and Rh110 interf inh 3.3.
Screening CCCCCc1cc(=O)oc2c(C(CCN3CCCC3)c3cc(OC)c(OC)c(OC)c3)c(OC)cc(OC)c12 (stereo unspecified) returned PfG6PD inh 15.9, UBC13 inh 80.3*, Apaf-1 inh 49.7*, ZTA DNA inh 3.3, EBNA-1 inhibitor 12.4, Casp3 counter 0.4, UBC13 confirm 73.4*, Apaf-1 inh conf2 24.4 and Rh110 interf inh 6.7.
For C#CCOCCOCCOCCNc1nc(N2CCN(C(=O)CCCCCCCCCCNC(=O)[C@@H](CCSC)n3cc(CCO)nn3)CC2)nc(N2CCN(C(=O)CCCCCCCCCCNC(=O)[C@H](CCC(=O)O)n3cc(CCCCCN)nn3)CC2)n1 the results were PfG6PD inh 21.4, UBC13 inh 102.1*, Apaf-1 inh 61.6*, ZTA DNA inh -12.1, EBNA-1 inhibitor 6.0, Casp3 counter -0.5, UBC13 confirm 77.4*, Apaf-1 inh conf2 20.9 and Rh110 interf inh 1.3.
Screening Cc1cccc(N(C(=O)c2snc(C(N)=O)c2N)C(C(=O)NCC2CCCO2)c2cccs2)c1 (stereo unspecified) returned PfG6PD inh -1.9, UBC13 inh 62.1*, Apaf-1 inh 12.9, ZTA DNA inh 18.6, EBNA-1 inhibitor 5.2, PfM18AAP inh -6.5, Casp3 counter 1.2 and UBC13 confirm 71.1*.
Cc1nn(-c2ccccc2)c(Cl)c1C(=O)NNC(=O)c1ccccc1O was read as PfG6PD inh -59.0, UBC13 inh 6.9, Apaf-1 inh 0.9 and ZTA DNA inh -11.3.
`COc1ccc(CN(C)C(=O)Cc2ccc(OC)c(S(=O)(=O)N3CCOCC3)c2)cc1OC` gave PfG6PD inh 2.0, UBC13 inh 101.2*, Apaf-1 inh 59.8*, ZTA DNA inh -6.7, Casp3 counter -2.8, UBC13 confirm 109.0*, Apaf-1 inh conf2 33.6 and Rh110 interf inh -1.6.
For CCCCCCCCNC(C)C(O)c1ccc(SC(C)C)cc1 (stereo unspecified) the results were PfG6PD inh 16.9, UBC13 inh 71.1*, Apaf-1 inh 57.8*, ZTA DNA inh 7.6, EBNA-1 inhibitor -2.0, PfM18AAP inh -1.4, Casp3 counter -1.6, UBC13 confirm 74.9*, Apaf-1 inh conf2 16.9 and Rh110 interf inh 3.1.
Screening COc1ccc2cc(/C=N/NC(=O)c3c(Cl)cnn3C)c(Cl)nc2c1 returned PfG6PD inh -4.7, UBC13 inh 39.7, Apaf-1 inh -13.4, ZTA DNA inh -3.4, EBNA-1 inhibitor -1.2 and PfM18AAP inh -8.0.
